The nature of assay [1]: Inhibition of quorum sensing system in Pseudomonas aeruginosa PAO1. Summed up: (§1)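 Plate screen. CV026 grown overnight in LB with 50 μg ml−1 kanamycin; 15 μl seeded into 15 ml LB agar (1.0% agarose) containing 20 μM C4-HSL. PAO1 plates run in parallel. Test colonies inoculated by toothpick, incubated overnight at 37 °C. Ring of colourless viable cells around the colony scored as inhibition.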

Assay [2] has as its system Pseudomonas aeruginosa. Put plainly: Inhibition of biofilm formation in Pseudomonas aeruginosa PAO1 incubated for 24 hrs crystal violet staining based SEM assay. In kind it is functional, organism-based.
The test system of assay [3] is Pseudomonas aeruginosa. In words: Inhibition of biofilm formation in Pseudomonas aeruginosa PAO1 at 1/2 times MIC incubated for 24 hrs crystal violet staining based SEM assay. It is filed as functional.
The test system of assay [4] is Pseudomonas aeruginosa. In words: Inhibition of pyocyanin production in Pseudomonas aeruginosa PAO1 at 1/2 time MIC incubated for 18 hrs. It is filed as functional. Summed up: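 Overnight PAO1 in LB diluted to OD600 = 0.05, subcultured 5–7 h to mid-log, rediluted to OD600 = 0.05. 5 mL with compound grown 18 h at 37 °C, 200 rpm. Supernatant extracted with 3 mL chloroform, back-extracted into 0.2 M HCl, absorbance at 520 nm.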

Assay [5] can be described thus: Inhibition of quorum sensing system in Chromobacterium violaceum CV026. In outline: as §1
The subject of assay [6] is Pseudomonas aeruginosa. In words: Inhibition of rhamnolipid production in Pseudomonas aeruginosa PAO1 at 1/2 to 1/4 times MIC by orcinol method. It is filed as functional, organism-based. In outline:
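Overnight PAO1 diluted 1:100 into LB with compound, 37 °C, 180 rpm; DMSO control. Supernatant (100 μL) mixed with 900 μL 0.19% orcinol in 53% H2SO4, heated 30 min at 80 °C, cooled, read at 421 nm.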

In assay [7] the test system is Pseudomonas aeruginosa. Put plainly: Antibacterial activity against Pseudomonas aeruginosa PAO1 by serial dilution method. In kind it is functional. Summed up:
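PAO1 in LB, 37 °C. MIC by CLSI 2-fold serial dilution in Mueller–Hinton broth, inoculum 1–5 × 10^5 CFU mL−1, DMSO stocks. Growth curves: overnight culture diluted to OD600 = 0.05, subcultured to mid-log, rediluted to OD600 = 0.05, 3 mL with compound; OD620 read at 1, 3, 5, 7, 9, 11 and 24 h at 37 °C; DMSO negative control.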

In assay [8] the test system is Pseudomonas aeruginosa. Put plainly: Inhibition of biofilm formation in Pseudomonas aeruginosa PAO1 at 1/4 times MIC incubated for 24 hrs crystal violet staining based SEM assay. It is filed as functional.

≈ marks a conversion by molar mass, not a printed value. Calls of active or inactive are those of the source. The calls are words filed in the database; no cut-off is given here.

Take `COc1cccc2[nH]cc(Cc3ccccc3C#N)c12`: the inhibition entry in assay [1] was “Active; Strong Inhibition Observed”; in assay [2], “Dose-dependent-effect”. Moreover, in assay [3], the “inhibition (INH)” value is reported as 21%. Also, the inhibition result in assay [4] was “Active”.

`Cc1cccc2c(Cc3ccccc3C#N)c[nH]c12`: the inhibition entry in assay [1] and in assay [4] was “Active” throughout. Also, the figures for the inhibition result in assay [5] and in assay [2] were “Active; Showed Higher Activity” and “Dose-dependent-effect”, respectively. Further, in assay [3], the “inhibition (INH)” value came to 40%.

Regarding `Nc1ccccc1Cc1c[nH]c2ccccc12`, the figures for the inhibition result in assay [5], in assay [2] and in assay [4] were “Active; Showed Higher Activity”, “Dose-dependent-effect” and “Active; Showed Higher Activity Than Positive Control Rsv”, respectively.

For `Cc1cccc(Cc2c[nH]c3ccccc23)c1C#N`, the figures for the inhibition entry in assay [1], in assay [5] and in assay [2] were “Active; Strong Inhibition Observed”, “Active; Showed Higher Activity” and “Dose-dependent-effect”, respectively. In addition, the “inhibition (INH)” value in assay [3] came out at 27%. Also, the inhibition result in assay [4] is “Active”.

Take `Cc1ccc2[nH]cc(Cc3ccccc3C#N)c2c1`: the inhibition entry in assay [1], in assay [5] and in assay [4] was “Active” each time. Further, in assay [2], the inhibition result is “Dose-dependent-effect”. In addition, in assay [3], the “inhibition (INH)” value is 50%.

For `Cn1cc(Cc2ccccc2C#N)c2ccccc21`, the inhibition entry in assay [2] was “Dose-dependent-effect”. The inhibition result in assay [4] was “Active”.

As for `N#Cc1ccc(F)cc1Cc1c[nH]c2ccccc12`, the inhibition result in assay [1] was “Active; Strong Inhibition Observed”; in assay [2], “Dose-dependent-effect”; in assay [4], “Active; Showed Higher Activity Than Positive Control Rsv”. Further, the inhibition entry in assay [5] and in assay [6] was “Active” throughout. Further, the “inhibition (INH)” value in assay [3] was 19%. Further, 12 µg/mL (≈ 47.9 µM) was the least that counted as inhibitory in assay [7] (MIC).

With `CCc1ccccc1C#N`, the inhibition result in assay [5] is “Active; Showed Higher Activity”; in assay [2], “Dose-dependent-effect”. Besides, in assay [8], the “inhibition (INH)” value was 12%. In addition, the inhibition entry in assay [4] was “Active”.

`N#Cc1ccc(Cl)cc1Cc1c[nH]c2ccccc12`: the inhibition result in assay [1] and in assay [4] was “Active” throughout. Besides, in assay [2], the inhibition result was “Dose-dependent-effect”. Moreover, the “inhibition (INH)” value in assay [3] amounted to 56%.

Consider `Cc1ccc(Cc2c[nH]c3ccccc23)c(C#N)c1`, for which the inhibition entry is “Active; Strong Inhibition Observed” in assay [1] and “Dose-dependent-effect” in assay [2]. The results for the “inhibition (INH)” value in assay [3] and in assay [4] were 1% and 60%, respectively.

Take `N#CCCc1c[nH]c2ccccc12`: the figures for the inhibition entry in assay [1], in assay [5] and in assay [2] were “Active; Strong Inhibition Observed”, “Active; Showed Higher Activity” and “Dose-dependent-effect”, respectively. Moreover, in assay [8], the “inhibition (INH)” value is on record as 9%. The inhibition result in assay [4] is “Active”.

Regarding `N#Cc1cccc(F)c1Cc1c[nH]c2ccccc12`, the inhibition entry is “Active; Strong Inhibition Observed” in assay [1], “Active; Showed Higher Activity” in assay [5] and “Dose-dependent-effect” in assay [2]. In assay [3], the “inhibition (INH)” value was 49%. In addition, the inhibition result in assay [4] is “Active”.

For the compound `N#Cc1cc(F)ccc1Cc1c[nH]c2ccccc12`, the inhibition entry in assay [1] is “Active; Strong Inhibition Observed”; in assay [5], “Active; Showed Higher Activity”; in assay [2], “Dose-dependent-effect”; in assay [4] it was “Active; Showed Higher Activity Than Positive Control Rsv”. Besides, the “inhibition (INH)” value in assay [3] came out at 19%. In addition, the inhibition result in assay [6] is “Active”. Moreover, the minimum inhibitory concentration (MIC) (in general, the lowest concentration found to suppress growth) in assay [7] worked out at 48 µg/mL (≈ 192 µM).

On to `CC(C)(C)OC(=O)n1c(-c2ccccc2)c(Cc2ccccc2C#N)c2ccccc21`, for which the values for the inhibition entry in assay [2] and in assay [4] were “Dose-dependent-effect” and “Active; Showed Higher Activity Than Positive Control Rsv”, respectively.

In the case of `N#Cc1ccccc1Cc1c[nH]c2ccc(Br)cc12`, the results for the inhibition entry in assay [1], in assay [5] and in assay [2] were “Active; Strong Inhibition Observed”, “Active; Showed Higher Activity” and “Dose-dependent-effect”, respectively. For the same compound, the “inhibition (INH)” value is 39% in assay [3] and 64% in assay [4].

`Cc1c(Cc2ccccc2C#N)c2ccccc2n1C(=O)OC(C)(C)C`: the inhibition result in assay [2] was “Dose-dependent-effect”. Moreover, the inhibition result in assay [4] is “Active”.

Turning to `Cc1[nH]c2ccccc2c1CCc1ccccc1C#N`, the results for the inhibition result in assay [1] and in assay [2] were “Active; Strong Inhibition Observed” and “Dose-dependent-effect”, respectively. For the same compound, the inhibition result in assay [5] and in assay [4] was “Active” each time.

In the case of `N#Cc1ccc(Br)cc1Cc1c[nH]c2ccccc12`, the inhibition entry in assay [1], in assay [5] and in assay [4] was “Active” throughout. Further, the inhibition entry in assay [2] was “Dose-dependent-effect”. In addition, the “inhibition (INH)” value in assay [3] is recorded as 21%.

On to `N#Cc1ccccc1Cc1ccccc1`, for which the inhibition entry in assay [2] is “Dose-dependent-effect”. In assay [4], the inhibition entry is “Active”.

Turning to `N#Cc1c(Cl)cccc1Cc1c[nH]c2ccccc12`, the inhibition result was “Active; Strong Inhibition Observed” in assay [1] and “Dose-dependent-effect” in assay [2]. The inhibition result in assay [5] and in assay [4] was “Active” in each case. Also, in assay [3], the “inhibition (INH)” value was 1%.

With `N#Cc1ccccc1Cc1c[nH]c2cc(Br)ccc12`, the inhibition entry in assay [2] is “Dose-dependent-effect”. Further, the “inhibition (INH)” value in assay [3] is listed as 21%. In addition, the inhibition result in assay [4] is “Active”.

In the case of `Cc1ccc(C#N)c(Cc2c[nH]c3ccccc23)c1`, the inhibition entry is “Active; Strong Inhibition Observed” in assay [1] and “Dose-dependent-effect” in assay [2]. In addition, the “inhibition (INH)” value in assay [3] worked out at 24%. For the same compound, in assay [4], the inhibition entry was “Active”.

With `CCOC(=O)C(C#N)c1c[nH]c2ccccc12` (centres undefined), the inhibition entry in assay [5] and in assay [4] was “Active” in each case. In addition, the inhibition entry in assay [2] was “Dose-dependent-effect”.

Consider `N#Cc1ccccc1Cc1c[nH]c2cccc(F)c12`, for which, in assay [2], the inhibition result was “Dose-dependent-effect”. The “inhibition (INH)” value in assay [3] came out at 35%. The inhibition entry in assay [4] was “Active”.

With `CC(c1ccccc1C#N)c1c[nH]c2ccccc12` (centres undefined), the figures for the inhibition entry in assay [1] and in assay [2] were “Active; Strong Inhibition Observed” and “Dose-dependent-effect”, respectively. For the same compound, in assay [4], the inhibition result is “Active”.

On to `Cc1cccc2[nH]cc(Cc3ccccc3C#N)c12`, for which the inhibition result in assay [1] was “Active”. Moreover, the inhibition result in assay [5] was “Active; Showed Higher Activity”; in assay [2] it was “Dose-dependent-effect”; in assay [4], “Active; Showed Higher Activity Than Positive Control Rsv”. For the same compound, the “inhibition (INH)” value in assay [3] was determined as 17%.

As for `Cc1ccc2c(Cc3ccccc3C#N)c[nH]c2c1`, the inhibition result in assay [1] is “Active”. Also, the inhibition entry is “Active; Showed Higher Activity” in assay [5], “Dose-dependent-effect” in assay [2] and “Active; Showed Higher Activity Than Positive Control Rsv” in assay [4]. Further, the “inhibition (INH)” value in assay [3] is reported as 7%.

For the compound `N#Cc1ccccc1Cc1c[nH]c2ccc(Cl)cc12`, the inhibition result in assay [1] and in assay [4] was “Active” each time. The inhibition entry is “Active; Showed Higher Activity” in assay [5] and “Dose-dependent-effect” in assay [2]. In assay [3], the “inhibition (INH)” value was found to be 11%.

For the compound `N#Cc1ccccc1Cc1c[nH]c2cc(Cl)ccc12`, the inhibition entry in assay [1] and in assay [4] was “Active” each time. Moreover, the inhibition entry in assay [2] is “Dose-dependent-effect”. The “inhibition (INH)” value in assay [3] is 26%.

In the case of `Cc1[nH]c2ccccc2c1Cc1ccccc1C#N`, the inhibition result in assay [1] and in assay [4] was “Active” throughout. Moreover, in assay [2], the inhibition entry is “Dose-dependent-effect”. The “inhibition (INH)” value in assay [3] is given as 13%.

As for `N#Cc1cccc(Cl)c1Cc1c[nH]c2ccccc12`, the inhibition entry in assay [1] was “Active; Strong Inhibition Observed”; in assay [5], “Active; Showed Higher Activity”; in assay [2], “Dose-dependent-effect”; in assay [4], “Active; Showed Higher Activity Than Positive Control Rsv”. Also, the “inhibition (INH)” value in assay [3] was determined as 4%. In assay [6], the inhibition result is “Active”. The MIC in assay [7] is 24 µg/mL (≈ 90 µM).

For `CCOC(=O)C(C#N)Cc1c[nH]c2ccccc12` (centres undefined), the inhibition entry in assay [1] is “Active; Strong Inhibition Observed”; in assay [2], “Dose-dependent-effect”. Also, the inhibition result in assay [4] is “Active”.
